Data on 3 molecules can be found in ChEMBL document CHEMBL1143066, “Characterization and optimization of selective, nonpeptidic inhibitors of cathepsin S with an unprecedented binding mode” (J Med Chem, 2007).

Where only a bound is given, the exact number is not on record here.

The target in test [1] is Cathepsin B (Homo sapiens, UniProt P07858). Briefly: Inhibition of cathepsin B. Summed up:
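Cathepsin B (2 nM) in pH 6.1 phosphate/NaCl/DTT/EDTA/Tween-20 buffer, preincubated with inhibitor (in DMSO) for 5 min at 37 °C. Cbz-Phe-Arg-AMC 2.5 µM then added and AMC followed for 5 min (ex 355/em 450 nm). Five inhibitor levels spanning 10–90% inhibition, in duplicate. IC50 from V_i/V_o plots, converted as K_i = IC50 − E_t/2.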

Test [2] has as its target T1, Cathepsin K (Homo sapiens, UniProt P43235).
T1 sequence (P43235 whole entry): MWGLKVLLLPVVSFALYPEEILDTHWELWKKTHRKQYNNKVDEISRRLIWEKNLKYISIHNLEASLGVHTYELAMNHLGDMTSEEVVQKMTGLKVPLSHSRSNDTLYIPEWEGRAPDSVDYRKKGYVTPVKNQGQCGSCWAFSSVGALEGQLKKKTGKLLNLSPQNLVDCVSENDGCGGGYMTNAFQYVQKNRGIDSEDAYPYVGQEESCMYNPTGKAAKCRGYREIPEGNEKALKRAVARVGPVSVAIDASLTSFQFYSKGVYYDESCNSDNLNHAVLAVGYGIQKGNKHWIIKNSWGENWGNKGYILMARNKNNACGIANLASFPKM
Nature of the test: Inhibition of cathepsin K. Summed up: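 Cathepsin K at 10 nM, preincubated 5 min at 37 °C with DMSO-delivered inhibitor in pH 6.1 sodium phosphate buffer with NaCl, DTT, EDTA, Tween-20. Then 2.5 µM Cbz-Phe-Arg-AMC; AMC release monitored for 5 min (ex 355/em 450 nm). Duplicates at five inhibitor concentrations giving 10–90% inhibition. K_i = IC50 − E_t/2, with IC50 from V_i/V_o versus concentration.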

Test [3] concerns the target Cathepsin S (Homo sapiens, UniProt P25774). Nature of the test: Inhibition of cathepsin S. Put shortly: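 Cathepsin S 0.7 nM with inhibitor (added in DMSO), 5 min at 37 °C in pH 6.1 phosphate buffer containing NaCl, DTT, EDTA and Tween-20. IC50 from V_i/V_o plot, converted to K_i via IC50 − E_t/2.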
Test [4] deals with Procathepsin L (Homo sapiens, UniProt P07711). Briefly: Inhibition of cathepsin L.
Chain of Procathepsin L (P07711 whole entry): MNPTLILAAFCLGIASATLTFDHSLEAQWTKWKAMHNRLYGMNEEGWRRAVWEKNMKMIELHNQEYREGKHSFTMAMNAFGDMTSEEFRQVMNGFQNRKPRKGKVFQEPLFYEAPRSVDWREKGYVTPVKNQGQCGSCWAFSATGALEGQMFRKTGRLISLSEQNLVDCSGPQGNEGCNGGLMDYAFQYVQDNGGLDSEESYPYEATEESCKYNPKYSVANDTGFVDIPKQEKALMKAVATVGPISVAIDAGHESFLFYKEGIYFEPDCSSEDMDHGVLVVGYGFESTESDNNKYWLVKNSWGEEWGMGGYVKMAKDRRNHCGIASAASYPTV

Chain of Cathepsin S (P25774 whole entry): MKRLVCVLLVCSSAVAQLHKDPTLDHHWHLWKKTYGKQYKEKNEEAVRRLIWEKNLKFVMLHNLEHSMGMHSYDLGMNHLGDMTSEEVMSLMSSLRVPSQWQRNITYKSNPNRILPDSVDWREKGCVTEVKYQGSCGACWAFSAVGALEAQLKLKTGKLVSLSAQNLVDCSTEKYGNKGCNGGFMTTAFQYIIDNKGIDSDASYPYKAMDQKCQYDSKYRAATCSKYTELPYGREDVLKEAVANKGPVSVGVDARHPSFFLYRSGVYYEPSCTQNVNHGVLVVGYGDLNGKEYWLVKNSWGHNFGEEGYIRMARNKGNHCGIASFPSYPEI

Consider `O=CCOc1ccccc1-c1ccc(F)c(F)c1F`, for which the Ki in test [1] is over 15000 nM; in test [2] it was 1510 nM.
With `CCCc1ccc(-c2ccccc2OCC=O)c(F)c1F`, the Ki in test [3] is 48.7 nM; in test [1] it was over 15000 nM; in test [2], 1280 nM.
Regarding `CC(C)Cc1ccc(-c2ccccc2OCC=O)c(F)c1F`, the Ki in test [3] was 9.6 nM; in test [1] it was over 15000 nM; in test [2] it was 1240 nM; in test [4], over 15000 nM.

The term Ki denotes a dissociation constant, usually derived from enzyme kinetics or from competition with a known ligand.
